In ChEMBL document CHEMBL3612066, “Design, Synthesis, and Biological Evaluation of Pyrazolo[1,5-a]pyridine-3-carboxamides as Novel Antitubercular Agents” (ACS Med Chem Lett, 2015):
≈ marks a conversion by molar mass, not a printed value.

What was measured:
[1] = tested on: Mycobacterium tuberculosis; experiment: Antitubercular activity against Mycobacterium tuberculosis H37Ra after 7 days by microplate alamar blue assay; assay type: functional; conditions: 168 h
[2] = tested on: Mycobacterium tuberculosis; experiment: Antitubercular activity against Mycobacterium tuberculosis H37Rv after 7 days by microplate alamar blue assay; assay type: functional; conditions: 168 h
How it was run: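 MIC against Mtb H37Rv by microplate alamar blue assay (MABA); MIC values interpolated by curve fitting.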

Vero = experiment: Cytotoxicity against African green monkey Vero cells after 72 hrs by CCK8 assay; assay type: cell-based; conditions: Chlorocebus sabaeus
How it was run: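 VERO African green monkey kidney cells; growth inhibition read by CCK-8 assay and reported as IC50. Values are means of two or more independent experiments, with variation <20%.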

[3] = tested on: Mycobacterium tuberculosis; experiment: Antitubercular activity against autoluminescent Mycobacterium tuberculosis H37Ra infected in noninvasive BALB/c mouse assessed as bioluminescence intensity by measuring relative light unit at 20 mg/kg, po qd for 6 days; assay type: functional
How it was run: (§1)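 Mice were infected intravenously with log-phase, marker-free autoluminescent Mtb H37Ra at 2 × 10^6 CFU per mouse. They were then dosed by oral gavage once daily for 6 consecutive days at 4, 20 or 100 mg/kg/day, with CMC-Na as vehicle. Bioluminescence (RLU) was read in the same live, anesthetized mice every other day and expressed as the RLUdayn/RLUday0 ratio. Mortality was monitored during treatment.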

[4] = tested on: Mycobacterium tuberculosis; experiment: Antitubercular activity against fluorescent reporter strain of Mycobacterium tuberculosis H37Rv after 5 days by fluorescence assay; assay type: functional, organism-based; conditions: 120 h
How it was run: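 A fluorescent reporter strain of Mtb H37Rv was grown in liquid medium under aerobic conditions, and growth was read by fluorescence. MIC, IC50 and IC90 were determined.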

[5] = tested on: Mycobacterium tuberculosis; experiment: Antitubercular activity against autoluminescent Mycobacterium tuberculosis H37Ra infected in noninvasive BALB/c mouse assessed as bioluminescence intensity by measuring relative light unit at 100 mg/kg, po qd for 6 days; assay type: functional; how it was run: as §1
[6] = tested on: Mycobacterium tuberculosis; experiment: Antitubercular activity against autoluminescent Mycobacterium tuberculosis H37Ra infected in noninvasive BALB/c mouse assessed as bactericidal activity by measuring reduction in relative light unit at 100 mg/kg, po qd for 6 days relative to control; assay type: functional; how it was run: as §1
[7] = tested on: Mycobacterium tuberculosis; experiment: Antitubercular activity against autoluminescent Mycobacterium tuberculosis H37Ra infected in noninvasive BALB/c mouse assessed as bactericidal activity by measuring reduction in relative light unit at 100 mg/kg, po qd for 4 days relative to control; assay type: functional
[8] = tested on: Mycobacterium tuberculosis; experiment: Antitubercular activity against autoluminescent Mycobacterium tuberculosis H37Ra infected in noninvasive BALB/c mouse assessed as bactericidal activity by measuring reduction in relative light unit at 100 mg/kg, po qd for 2 days relative to control; assay type: functional; how it was run: as §1
[9] = tested on: Mycobacterium tuberculosis; experiment: Antitubercular activity against autoluminescent Mycobacterium tuberculosis H37Ra infected in po dosed noninvasive BALB/c mouse assessed as bioluminescence intensity by measuring relative light unit administered qd for 6 days; assay type: functional, organism-based; how it was run: as §1
Mus musculus = experiment: Toxicity in autoluminescent Mycobacterium tuberculosis H37Ra infected noninvasive BALB/c mouse assessed as mortality at 4 to 100 mg/kg, po qd for 6 days; assay type: organism-based; conditions: in vivo, 144 h; how it was run: as §1
[10] = tested on: Mycobacterium tuberculosis; experiment: Antitubercular activity against autoluminescent Mycobacterium tuberculosis H37Ra infected in noninvasive BALB/c mouse assessed as bioluminescence intensity by measuring relative light unit at 4 mg/kg, po qd for 6 days; assay type: functional; how it was run: as §1

SMILES: O=C(NCc1ccc(N2CCC(c3ccc(OC(F)(F)F)cc3)CC2)cc1)c1c(-c2ccccc2)nn2ccc(Cl)cc12
- MIC [1]: > 16.5 µM
- MIC [2]: 1.55 µM (≈ 0.936 µg/mL)

SMILES: Cc1ccn2nc(C)c(C(=O)NCc3ccc(N4CCCCC4)cc3)c2c1
- MIC [1]: 0.0276 µM (≈ 0.01 µg/mL)
- MIC [2]: 0.0166 µM (≈ 0.00602 µg/mL)
- IC50 (Vero): > 100000 nM

SMILES: Cc1nn2ccc(-c3ccccc3)cc2c1C(=O)NCc1ccc(N2CCC(c3ccc(OC(F)(F)F)cc3)CC2)cc1
- MIC [1]: > 17.1 µM
- MIC [2]: 0.479 µM (≈ 0.28 µg/mL)

SMILES: Cc1nn2ccc(C(F)(F)F)cc2c1C(=O)NCc1ccc(N2CCC(c3ccc(OC(F)(F)F)cc3)CC2)cc1
- MIC [1]: 1.73 µM (≈ 1 µg/mL)
- MIC [2]: 0.052 µM (≈ 0.03 µg/mL)
- IC50 (Vero): > 100000 nM

SMILES: COc1ccn2nc(C)c(C(=O)NCc3ccc(N4CCC(c5ccc(OC(F)(F)F)cc5)CC4)cc3)c2c1
- RLU [3]: 0.19
- IC50 [4]: 2.5 nM
- IC90 [4]: 5.7 nM
- MIC [4]: 0.0056 µM (≈ 0.00302 µg/mL)
- MIC [1]: 0.0056 µM (≈ 0.00302 µg/mL)
- RLU [5]: 0.15
- RLU [6]: 6.5
- RLU [7]: 5
- MIC [2]: 0.0111 µM (≈ 0.00598 µg/mL)
- RLU [8]: 3.6
- IC50 (Vero): > 100000 nM
- Activity [9]: Dose-dependent effect
- Activity (Mus musculus): Non-toxic
- RLU [10]: 0.4

SMILES: Cc1ccn2nc(C)c(C(=O)NCc3ccc(N4CCC(C(F)(F)F)CC4)cc3)c2c1
- MIC [1]: 0.0023 µM (≈ 0.00099 µg/mL)
- MIC [2]: 0.0139 µM (≈ 0.00598 µg/mL)
- IC50 (Vero): > 100000 nM

SMILES: Cc1ccn2nc(C)c(C(=O)NCc3ccc(N(C)C)cc3)c2c1
- MIC [1]: 0.31 µM (≈ 0.1 µg/mL)
- MIC [2]: 0.0868 µM (≈ 0.028 µg/mL)
- IC50 (Vero): > 100000 nM

SMILES: Cc1nn2ccc(C(C)(C)C)cc2c1C(=O)NCc1ccc(N2CCC(c3ccc(OC(F)(F)F)cc3)CC2)cc1
- MIC [1]: > 17.7 µM
- MIC [2]: > 1.77 µM

SMILES: O=C(NCc1ccc(N2CCC(c3ccc(OC(F)(F)F)cc3)CC2)cc1)c1c(C2CC2)nn2ccc(Cl)cc12
- MIC [1]: 0.176 µM (≈ 0.1 µg/mL)
- MIC [2]: 0.0176 µM (≈ 0.01 µg/mL)
- IC50 (Vero): > 100000 nM

SMILES: O=C(NCc1ccc(N2CCC(c3ccc(OC(F)(F)F)cc3)CC2)cc1)c1cnn2ccc(Cl)cc12
- MIC [1]: 18.9 µM (≈ 10 µg/mL)
- MIC [2]: 0.359 µM (≈ 0.19 µg/mL)

SMILES: CCc1ccn2nc(C)c(C(=O)NCc3ccc(N4CCC(c5ccc(OC(F)(F)F)cc5)CC4)cc3)c2c1
- MIC [1]: 0.0186 µM (≈ 0.00998 µg/mL)
- MIC [2]: 0.0112 µM (≈ 0.00601 µg/mL)
- IC50 (Vero): > 100000 nM

SMILES: CCc1nc2ccc(Cl)cn2c1C(=O)NCc1ccc(N2CCC(c3ccc(OC(F)(F)F)cc3)CC2)cc1 [TELACEBEC]
- MIC [1]: 0.0054 µM (≈ 0.00301 µg/mL)
- MIC [2]: 0.0108 µM (≈ 0.00602 µg/mL)
- IC50 (Vero): > 100000 nM

SMILES: Cc1ccn2nc(C)c(C(=O)NCc3ccc(N4CCN(c5ccc(F)cc5)CC4)cc3)c2c1
- IC50 [4]: 2.5 nM
- IC90 [4]: 6.5 nM
- MIC [4]: 0.0063 µM (≈ 0.00288 µg/mL)
- MIC [1]: 0.0066 µM (≈ 0.00302 µg/mL)
- MIC [2]: 0.0131 µM (≈ 0.00599 µg/mL)
- IC50 (Vero): > 100000 nM

SMILES: Cc1nn2ccc(Cl)cc2c1C(=O)NCc1ccc(N2CCC(c3ccc(OC(F)(F)F)cc3)CC2)cc1
- MIC [1]: 0.0184 µM (≈ 0.00999 µg/mL)
- MIC [2]: 0.0074 µM (≈ 0.00402 µg/mL)
- IC50 (Vero): > 100000 nM

SMILES: CCc1nn2ccc(Cl)cc2c1C(=O)NCc1ccc(N2CCC(c3ccc(OC(F)(F)F)cc3)CC2)cc1
- IC50 [4]: 31.3 nM
- IC90 [4]: 150 nM
- MIC [4]: 0.129 µM (≈ 0.0719 µg/mL)
- MIC [1]: 0.0538 µM (≈ 0.03 µg/mL)
- MIC [2]: 0.0108 µM (≈ 0.00602 µg/mL)
- IC50 (Vero): > 100000 nM

SMILES: Cc1nn2c(C)cccc2c1C(=O)NCc1ccc(N2CCC(c3ccc(OC(F)(F)F)cc3)CC2)cc1
- MIC [1]: 5.74 µM (≈ 3 µg/mL)
- MIC [2]: 0.115 µM (≈ 0.06 µg/mL)

SMILES: Cc1nn2ccccc2c1C(=O)NCc1ccc(N2CCC(c3ccc(OC(F)(F)F)cc3)CC2)cc1
- MIC [1]: 0.59 µM (≈ 0.3 µg/mL)
- MIC [2]: 0.0098 µM (≈ 0.00498 µg/mL)
- IC50 (Vero): > 100000 nM

SMILES: CO[C@H]1/C=C/O[C@@]2(C)Oc3c(C)c(O)c4c(O)c(c(/C=N/N5CCN(C)CC5)c(O)c4c3C2=O)NC(=O)/C(C)=C\C=C\[C@H](C)[C@H](O)[C@@H](C)[C@@H](O)[C@@H](C)[C@H](OC(C)=O)[C@@H]1C [RIFAMPIN]
- IC50 [4]: 4.1 nM
- IC90 [4]: 6.9 nM
- MIC [4]: 0.0065 µM (≈ 0.00535 µg/mL)
- MIC [1]: 0.00364 µM (≈ 0.003 µg/mL)
- MIC [2]: 0.0364 µM (≈ 0.03 µg/mL)

SMILES: Cc1nn2ccc(C(C)C)cc2c1C(=O)NCc1ccc(N2CCC(c3ccc(OC(F)(F)F)cc3)CC2)cc1
- MIC [1]: 1.82 µM (≈ 1 µg/mL)
- MIC [2]: 0.0472 µM (≈ 0.026 µg/mL)

SMILES: Cc1ccn2nc(C)c(C(=O)NCc3ccc(-c4ccc(OC(F)(F)F)cc4)cc3)c2c1
- MIC [1]: 0.0068 µM (≈ 0.00299 µg/mL)
- MIC [2]: 0.0137 µM (≈ 0.00602 µg/mL)
- IC50 (Vero): 50700 nM

SMILES: Cc1ccn2nc(C)c(C(=O)NCc3ccc(C(F)(F)F)cc3)c2c1
- MIC [1]: 0.288 µM (≈ 0.1 µg/mL)
- MIC [2]: 0.0691 µM (≈ 0.024 µg/mL)
- IC50 (Vero): > 100000 nM

SMILES: NNC(=O)c1ccncc1 [ISONIAZID]
- MIC [1]: 0.729 µM (≈ 0.1 µg/mL)
- MIC [2]: 2.99 µM (≈ 0.41 µg/mL)

SMILES: Cc1nn2cccc(C)c2c1C(=O)NCc1ccc(N2CCC(c3ccc(OC(F)(F)F)cc3)CC2)cc1
- MIC [1]: > 19.1 µM
- MIC [2]: 1.15 µM (≈ 0.6 µg/mL)

SMILES: Cc1ccn2nc(C)c(C(=O)NCc3ccc(N4CCC(c5ccc(OC(F)(F)F)cc5)CC4)cc3)c2c1
- IC50 [4]: 5.1 nM
- IC90 [4]: 12 nM
- MIC [4]: 0.011 µM (≈ 0.00575 µg/mL)
- MIC [1]: 0.0057 µM (≈ 0.00298 µg/mL)
- MIC [2]: 0.0077 µM (≈ 0.00402 µg/mL)
- IC50 (Vero): > 100000 nM

SMILES: Cc1ccc2c(C(=O)NCc3ccc(N4CCC(c5ccc(OC(F)(F)F)cc5)CC4)cc3)c(C)nn2c1
- MIC [1]: 0.574 µM (≈ 0.3 µg/mL)
- MIC [2]: 0.0134 µM (≈ 0.007 µg/mL)
- IC50 (Vero): > 100000 nM
